Source: PubChem BioAssay AID588746 (Vanderbilt Specialized Chemistry Center, 2011)
Blank lines part the entries; values can stand above or below the molecule they belong to. Calls of active or inactive are those of the source.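 The calls were made as follows: active = a clear concentration-dependent response in the calcium flux assay, with a fitted half-maximal potency; inactive = the rest.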

Target: Muscarinic acetylcholine receptor M2 (Homo sapiens) (UniProt P08172)
Assay: potentiation of ACh at human M2 – CHO Gqi5 cells, calcium fluorescence, counter-screen, dose response (AID 588746)
Conditions: CHO hM2/Gqi5 calcium mobilization, Fluo-4 fluorescence
Method in brief: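 System: hM2/Gqi5 CHO cells | Reagent: ACh EC20 then ACh EC80 | Incubation: 144 s compound pretreatment, 86 s EC20–EC80 gap, 37 °C | Technique: Fluo-4 calcium kinetic read | Benchmarks: 1 mM ACh maximum | Measure: Baseline-corrected calcium signal as percent of 1 mM ACh maximum, logistic-fit EC50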

Chain of Muscarinic acetylcholine receptor M2 (Homo sapiens) (P08172 whole entry, looked up): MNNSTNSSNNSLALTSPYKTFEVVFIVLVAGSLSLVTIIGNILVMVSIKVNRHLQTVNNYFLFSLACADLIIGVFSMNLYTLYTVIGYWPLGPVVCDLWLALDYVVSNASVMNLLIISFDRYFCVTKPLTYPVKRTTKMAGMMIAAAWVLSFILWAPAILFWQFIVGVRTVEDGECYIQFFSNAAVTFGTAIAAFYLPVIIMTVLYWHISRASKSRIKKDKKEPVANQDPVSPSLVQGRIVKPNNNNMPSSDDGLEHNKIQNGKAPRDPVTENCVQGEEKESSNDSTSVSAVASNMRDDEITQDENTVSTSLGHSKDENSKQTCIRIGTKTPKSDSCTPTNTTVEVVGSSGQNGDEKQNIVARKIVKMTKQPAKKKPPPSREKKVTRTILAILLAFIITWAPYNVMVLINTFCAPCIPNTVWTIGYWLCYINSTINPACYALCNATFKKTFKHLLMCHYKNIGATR

SMILES: Cc1nc2sc(C(=O)NCc3ccc4c(c3)OCO4)c(N)c2c(C)c1Cl
percent of ACh max response (at 36.8 µM (top of the series)): inactive

SMILES: Cc1nc2sc(C(=O)NCCc3ccncc3)c(N)c2c(C)c1Cl
percent of ACh max response (at 30 µM (top of the series)): inactive

SMILES: Cc1nc2sc(C(=O)NC3CC3)c(N)c2c(C)c1Cl
EC50: 548 nM

SMILES: Cc1nc2sc(C(=O)NCc3ccccc3)c(N)c2c(C)c1Cl
percent of ACh max response (at 37.4 µM (top of the series)): inactive

SMILES: Cc1nc2sc(C(=O)NCc3cccc(F)c3F)c(N)c2c(C)c1Cl
percent of ACh max response (at 30 µM (top of the series)): inactive

Second part, the molecule after the results:

percent of ACh max response (at 30 µM (top of the series)): inactive
SMILES: Cc1nc2sc(C(=O)NCc3ccncn3)c(N)c2c(C)c1Cl

percent of ACh max response (at 45.3 µM (top of the series)): inactive
SMILES: Cc1nc2sc(C(=O)NCc3cccnc3)c(N)c2c(C)c1Cl

percent of ACh max response (at 30 µM (top of the series)): inactive
SMILES: Cc1nc2sc(C(=O)NCc3nccs3)c(N)c2c(C)c1Cl

percent of ACh max response (at 45.3 µM (top of the series)): inactive
SMILES: Cc1nc2sc(C(=O)NCc3ccncc3)c(N)c2c(C)c1Cl
